# An excerpt weighted towards active compounds, which were near 2.6% of everything screened.
# SENP8 block-1: SENP8 (human) protease inhibition. Q96LD8. recombinant SENP8, Nedd8 substrate fluorescence. inhibition, % at 20 µM. actives 0.64% (n = 360,000); in the data active means inhibition mostly above about 40%, no sharp cut-off; inactive means mostly below about 27%
# SENP6 inh: inhibitors of human SENP6 protease. Q9GZR1. Recombinant SENP6 catalytic domain, aminoluciferin luminescence. inhibition, % at 10 µM. actives 1.8% (n = 330,000);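 active means inhibition above about 50% at the single tested dose, limit read from the data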;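 further: plate controls were DMSO wells with enzyme for no effect and DMSO wells lacking enzyme for full effect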
# Target sequence (Q9GZR1 628-1112 limits assumed): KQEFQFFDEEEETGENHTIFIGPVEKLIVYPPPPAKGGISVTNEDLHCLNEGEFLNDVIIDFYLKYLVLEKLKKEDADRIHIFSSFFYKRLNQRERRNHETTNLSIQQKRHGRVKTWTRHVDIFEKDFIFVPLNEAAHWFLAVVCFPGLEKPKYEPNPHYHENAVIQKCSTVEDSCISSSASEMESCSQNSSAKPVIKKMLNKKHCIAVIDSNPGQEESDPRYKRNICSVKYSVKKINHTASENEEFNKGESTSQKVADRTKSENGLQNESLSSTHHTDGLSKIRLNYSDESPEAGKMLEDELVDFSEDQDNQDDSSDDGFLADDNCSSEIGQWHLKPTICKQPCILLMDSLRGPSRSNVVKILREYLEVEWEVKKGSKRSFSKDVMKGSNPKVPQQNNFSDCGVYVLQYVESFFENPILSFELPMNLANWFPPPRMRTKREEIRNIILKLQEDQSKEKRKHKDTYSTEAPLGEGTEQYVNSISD
# SENP8 block-2: blocks the human protease SENP8; Q96LD8; purified SENP8, Z-RLRGG-aminoluciferin cleavage, luminescence; inhibition, % at 10 µM; actives 1.2% (n = 330,000); AID 2540; in the data active means inhibition above about 50%
# SENP7 inh: SENP7 protease inhibition; inhibition, % at 5 µM; actives 1.5% (n = 330,000); recombinant SENP7, Z-RLRGG-aminoluciferin luminescence, 40 min; Q9BQF6;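 active means inhibition above about 50% at the single test dose, limit read from the data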;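 further: plate controls were DMSO with enzyme for no effect and no enzyme buffer wells for full effect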
# SENP1 inh: SENP1 (human) catalytic domain inhibition | actives 0.21% (n = 360,000) | inhibition, % at 10 µM | Q9P0U3 | recombinant SENP1 catalytic domain, CyPet-SUMO1-YPet FRET cleavage | AID 624204;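 active means inhibition at least 30% at 10 µM, raw YFP signal under a set limit, fluorescence ratio 0.5 to 1.5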;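 further: 0% = enzyme with DMSO and 100% = no enzyme wells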
#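 System: Recombinant human SENP1 catalytic domain, His6-tagged | Incubation: Enzyme reaction for 50 min at room temperature, dark | Medium: Tris pH 8 with BME, BSA, NP40 and catalase | Also added: 25 nM SUMO1 FRET substrate | Compound: 10 µM single point, 0.5% DMSO | Measured by: FRET fluorescence in CFP and YFP emission channels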
# Platelet DG rel: modulates dense granule release in human platelets; human platelet-rich plasma, SFLLRN dense granule ATP release, luminescence; inhibition, %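 (compounds screened at 7.5 µM in platelet-rich plasma)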; actives 0.22% (n = 300,000); AID 1663;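 active means mean replicate score, as percent of positive control, at or above 50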
# An asterisk follows results filed as active; . = no result shown; ! = a repeat was not active.
SMILES,SENP8 block-1,SENP6 inh,SENP8 block-2,SENP7 inh,SENP1 inh,Platelet DG rel
Cc1nc(NCCOc2ccccc2)sc1C(=O)Nc1ccccc1,3,76*,63*,84*,1,-3
O=C(Cn1cnc2c(cnn2-c2ccc(F)cc2)c1=O)OCc1ccccc1,30,-11,-3,-3,-1,53*
COc1cc2c(cc1OC)C1=C(C#N)CN(CC(=O)O)CN1CC2,-319,-2,8,9,-84,52*
COC(=O)c1ccccc1NC(=O)C1CCN(c2ncnc3c2nc2n3CCCCC2)CC1,-4,-11,2,7,5,-3
CC(C)NC(=O)CN(Cc1ccccc1)S(=O)(=O)c1ccccc1,11,-2,-3,-3,2,0
COc1cc2c(cc1OC)-c1cc(Nc3ccc(N(C)C)cc3)nc(=O)n1CC2,-264,-8,-7,-10,-35,76*
CCN(CC)CCNc1cc(C)nc2c1C(=O)C(=O)C=C2N1CCCCC1,56*,31,13,18,4,28
C/C(=N\Nc1ccc(C(=O)c2c(C)cc3ccccn23)cc1[N+](=O)[O-])c1ccc(O)cc1,62*,-1,-4,-1,7,-6
O=S(=O)(/N=C(/Nc1nc2ccccc2s1)c1ccccc1)c1ccc(F)cc1,-5,19,1,9,2,.
CNc1nc(Nc2ccc(Br)cc2)nc(N)c1[N+](=O)[O-],17,36,12,88*,5,1
CC(C)(C)C(Cn1ccnc1)NC(=O)c1ccc2nc(C3CC3)oc2c1 (centres undefined),-3,-7,-10,12,1,58*
CC1CCN(c2ccc(-c3cccc(NC(=O)C(F)(F)F)c3)nn2)CC1,-108,40,49,4,1,2
O=[N+]([O-])c1ccc(/C=N/Nc2ccc3ccccc3c2)o1,28,9,-3,7,38*,-1
O=C(COc1ccc2c3c(c(=O)oc2c1)CCC3)NCC1CCC(C(=O)O)CC1 (centres undefined),-285,-6,-8,0,-1,8
Cc1cccc(C(=O)NCCCNC(=O)c2ccccn2)c1,7,-20,-3,4,0,2
O=C(Nc1nnc(-c2ccccn2)o1)c1ccc(Br)cc1,2,77*,57*,63*,2,-4
O=C(CCNC(=O)C1CCN(S(=O)(=O)c2ccccc2)CC1)NCc1ccc(Cl)c(Cl)c1,3,3,-1,-3,-1,58*
Cc1ccc(Nc2nc3ccccc3s2)cc1,9,82*,72*,87*,2,12
O=C(c1cc(-c2ccccc2)on1)N1CCCC1,26,17,1,46,2,-3
COc1cc(-c2cnc3c(NC=O)cc(-c4ccc(N5CCN(C)CC5)cc4)cn23)cc(OC)c1OC,-264,.,.,.,21,.
CNC(=S)Nc1ccc(C(N)=O)cc1,18,1,-2,12,0,58*
O=C(O)CCCNc1cc(N2CCN(C(=O)c3ccco3)CC2)c2noc3c2c1C(=O)c1ccccc1-3,77*,38,24,15,83*,3
CC[C@H]1CC2CN3CCc4c([nH]c5c([C@H]6C[C@H]7[C@H](CC)CN(C)[C@@H](Cc8c6[nH]c6ccccc86)[C@H]7C(=O)OC)c(OC)ccc45)C(C(=O)OC)(C2)C13,.,2,3,-1,.,4
Cc1noc(/C=C/c2ccccn2)c1[N+](=O)[O-],0,10,-4,-2,-1,1
Nc1nc(Cl)nc2c1ncn2[C@@H]1O[C@H](CO)[C@@H](O)[C@H]1O,17,13,-9,-2,1,89*
SMILES,SENP8 block-1,SENP6 inh,SENP8 block-2,SENP7 inh,SENP1 inh,Platelet DG rel
COC(=O)c1c(SCc2cccc3ccccc23)nc(=O)[nH]c1C,11,-9,-4,-3,-6,13
Cc1nc(NC(=O)c2ccccc2)sc1-c1csc(Nc2ccc(Cl)cc2)n1,.,51*,42,25,.,4
CC1(C)OC(c2ccccc2)=C/C(=C/C=C2C(=O)c3ccccc3C2=O)O1,59*,-15,8,3,95*,17
Cc1ccsc1C(=O)OCC(=O)Nc1nnc(-c2ccccc2)o1,-15,-7,-5,-10,2,-29
COc1ccc(Br)cc1CNc1ccc(O)cc1,61*,6,-6,58*,1,.
CCCc1cc2c(=O)c(-c3ccc4c(c3)OCCO4)coc2cc1OC(=O)c1ccco1,11,6,8,-1,-1,2
Nc1ccc(Oc2ccc3nc(-c4ccccc4)c(-c4ccc([N+](=O)[O-])cc4)nc3c2)cc1,43*,-9,-6,11,3,-13
O=C(Nc1cccc(NC(=O)c2ccc(Cl)cc2)n1)c1ccc(Cl)cc1,13,-10,-8,-2,0,0
CCOC(=O)c1sc(NC(=O)c2cccs2)nc1C,-48,.,.,.,1,.
O=C(c1ccco1)[C@@H]1[C@@H]2C(=O)N(c3ccccc3)C(=O)[C@@H]2C2c3ccccc3C=CN21 (some centres undefined),-2,87*,64*,7,-25,-3
Nc1ncnc2c1ncn2[C@@H]1O[C@H](COP(=O)(O)O)[C@@H](O)[C@H]1O,12,0,-1,-3,2,83*
O=S(=O)(N/N=C\c1cccnc1)c1ccccc1,15,-21,-6,-3,4,2
Cc1[nH]n(-c2ccccc2)c(=O)c1N=Nc1ccccc1O,40*,15,-6,-9,11,6
CC(C)Oc1ccc(CNC(=O)c2ccc3c(c2)N(C)CCS3)cc1,-440,4,2,-10,-8,57*
CCn1c(SCC(=O)N(C)c2c(N)n(Cc3ccccc3)c(=O)[nH]c2=O)nc2ccccc21,8,-8,-1,6,-2,59*
COC(=O)C1=CN(Cc2ccc(OC)cc2)C=C(C(=O)OC)C1c1cccs1,-384,-10,7,-1,-23,3
Cc1[nH]n(-c2ccccc2)c(=O)c1N=Nc1ccc2c(c1)OCO2,46*,-6,3,2,9,-18
O=c1/c(=C/c2ccccn2)sc2nc3ccccc3n12,-42,84*,79*,98*,23,26
COc1cccc(N=Nc2ccc3cccnc3c2O)c1,24,90*,84*,79*,5,7
c1ccc2c(c1)COc1c3cc4c(cc3nn1-2)OCO4,10,.,.,.,3,.
COC(=O)c1sccc1NC(=O)Nc1ccccc1F,7,70*,88*,98*,0,30
O=C(CCc1ccc(S(=O)(=O)N2CCOCC2)cc1)N/N=C/c1ccc(O)c(O)c1O,39*,-5,-3,8,3,15
Cc1cccc(C(O)c2ncc(-c3ccccc3)[nH]2)c1C (centres undefined),18,.,.,.,-2,.
COc1ccc(N2CCN(C(CNS(=O)(=O)c3cccs3)c3cccnc3)CC2)cc1 (centres undefined),42*,-29,-5,-4,-3,-2

# Bioassay records from PubChem.
